Test results as given in ChEMBL document CHEMBL1125354, “Analogs of CCK incorporating conformationally constrained replacements for Asp32” (J Med Chem, 1992).
*1 amine or outer side, *2 acyl side, *3 side chain or, on linkers, in order; H or OH if unused. Where a SMILES comes first, the peptide text is derived from it. Side-chain parts run from the residue outwards. [ ]: non-standard residue; d: D form. The star is where a group is joined. ξ: configuration not given here. Thz(5,5-Me2) = CC1(C)SCN[C@@H]1C(=O)O; NMeF = CN[C@@H](Cc1ccccc1)C(=O)O; NH(2-Me-phenyl) = Cc1ccccc1N*; ξF = NC(Cc1ccccc1)C(=O)O; Boc = CC(C)(C)OC(=O)*; CO = O=C([*:1])[*:2]

Key:
[1] = biological target: T1, Cholecystokinin receptor type A (Rattus norvegicus, UniProt P30551); experiment: Inhibitory activity against cholecystokinin type A receptor from rat pancreas binding assay
T1 sequence (P30551 whole entry): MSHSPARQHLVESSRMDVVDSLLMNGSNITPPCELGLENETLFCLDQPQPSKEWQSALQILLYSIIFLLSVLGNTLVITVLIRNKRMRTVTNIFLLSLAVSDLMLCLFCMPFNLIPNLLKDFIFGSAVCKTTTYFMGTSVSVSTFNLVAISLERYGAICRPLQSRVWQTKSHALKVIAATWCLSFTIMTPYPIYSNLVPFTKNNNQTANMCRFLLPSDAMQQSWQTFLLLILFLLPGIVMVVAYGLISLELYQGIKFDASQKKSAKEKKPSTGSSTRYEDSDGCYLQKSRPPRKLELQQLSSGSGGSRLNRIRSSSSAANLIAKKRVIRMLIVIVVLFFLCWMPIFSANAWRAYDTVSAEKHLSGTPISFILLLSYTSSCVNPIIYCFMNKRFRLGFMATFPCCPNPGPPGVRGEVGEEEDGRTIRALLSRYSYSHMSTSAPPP
Method in brief: (§1)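 Solubilized membranes from fresh pancreas of fasted rats (CCK-A). Competition against [3H]propanoyl-CCK-8. Nonspecific binding defined with 1 μM native CCK-8 and subtracted. IC50 is the concentration inhibiting 50% of total specific binding, from log-probit analysis. Actives confirmed in duplicate experiments.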

[2] = tested on: Rattus norvegicus; experiment: Dose required to inhibit the food intake by 50% in rats after intraperitoneal administration; format: functional; conditions: ip
Method in brief: (§2)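 Male Sprague–Dawley rats (200–250 g), meal-fed. "1-2-1": trained 4–5 days on two 1-h meals 2 h apart; ip dosing 15 min before first meal, n=5–6. "Overnight fasted": n=5–7, ip vehicle or drug, food offered 1 h. Intake as % of saline control over first hour; t-test vs control; ED50 by log-probit.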

[3] = tested on: Rattus norvegicus; experiment: Dose required to inhibit the food intake by 50% in rats at a dose of 320 ug/kg ip; format: functional; method in brief: as §2
[4] = tested on: Rattus norvegicus; experiment: Suppression of food intake in rats when administered intraperitoneally; format: functional; method in brief: as §2
[5] = biological target: T2, Gastrin/cholecystokinin type B receptor (Bos taurus, UniProt P79266); experiment: Concentration inhibiting [3H]propionyl-CCK-8 binding to cholecystokinin type B receptor of bovine striatum.; format: tissue-based
T2 sequence (P79266 whole entry): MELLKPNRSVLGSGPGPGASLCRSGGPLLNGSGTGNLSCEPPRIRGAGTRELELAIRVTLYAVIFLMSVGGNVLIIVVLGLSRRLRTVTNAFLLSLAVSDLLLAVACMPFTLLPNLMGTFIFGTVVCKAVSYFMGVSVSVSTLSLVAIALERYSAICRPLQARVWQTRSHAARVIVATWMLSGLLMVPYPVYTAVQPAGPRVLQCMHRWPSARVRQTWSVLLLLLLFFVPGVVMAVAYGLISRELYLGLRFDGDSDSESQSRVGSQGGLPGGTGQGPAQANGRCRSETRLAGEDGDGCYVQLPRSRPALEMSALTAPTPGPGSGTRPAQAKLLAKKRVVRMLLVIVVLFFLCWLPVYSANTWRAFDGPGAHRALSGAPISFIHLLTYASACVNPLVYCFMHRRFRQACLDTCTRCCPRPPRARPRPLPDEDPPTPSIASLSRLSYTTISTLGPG
Method in brief: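 CCK-B binding used solubilized bovine striatal membranes and [3H]propanoyl-CCK-8 displacement. Nonspecific binding was taken with 1 μM native CCK-8 and subtracted. IC50, the concentration giving 50% inhibition of total specific binding, was obtained by log-probit analysis. Actives were confirmed in duplicate experiments.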

[6] = biological target: T1, Cholecystokinin receptor type A; experiment: Concentration inhibiting [3H]propionyl-CCK-8 binding to cholecystokinin type A receptor of rat pancreatic membranes.; method in brief: as §1

SMILES | IC50 [1] [nM] | ED50 [3] [mg/kg] | IC50 [5] [nM] | IC50 [6] [nM] | other results
Cc1ccccc1NC(=O)NCCCC[C@H](NC(=O)[C@H](Cc1c[nH]c2ccccc12)NC(=O)OC(C)(C)C)C(=O)N1CSC(C)(C)[C@H]1C(=O)NC(Cc1ccccc1)C(N)=O (stereo not given in full) (Boc-WK([CO-NH(2-Me-phenyl)])[Thz(5,5-Me2)][ξF]-NH2) | 59 | – | – | – | ED50 [2]: 0.085 mg/kg
CSCC[C@H](NC(=O)[C@H](Cc1ccc(OS(=O)(=O)O)cc1)NC(C)=O)C(=O)NCC(=O)N[C@@H](Cc1c[nH]c2ccccc12)C(=O)N[C@@H](CCSC)C(=O)N1CSC(C)(C)[C@@H]1C(=O)N[C@@H](Cc1ccccc1)C(N)=O [listing 1 of 2 here] | – | > 0.32 | – | – | Control [4]: 66%
Cc1ccccc1NC(=O)NCCCC[C@H](NC(=O)[C@H](Cc1c[nH]c2ccccc12)NC(=O)OC(C)(C)C)C(=O)N[C@@H](CC(=O)O)C(=O)N(C)[C@@H](Cc1ccccc1)C(N)=O (Boc-WK([CO-NH(2-Me-phenyl)])D[NMeF]-NH2) | 0.05 | – | – | – | –
CSCC[C@H](NC(=O)[C@H](Cc1ccc(OS(=O)(=O)O)cc1)NC(C)=O)C(=O)NCC(=O)N[C@@H](Cc1c[nH]c2ccccc12)C(=O)N[C@@H](CCSC)C(=O)N1CSC(C)(C)[C@@H]1C(=O)N[C@@H](Cc1ccccc1)C(N)=O [listing 2 of 2 here] | – | – | 6160 | 314 | –
CSCC[C@H](NC(=O)[C@H](Cc1ccc(OS(=O)(=O)O)cc1)NC(C)=O)C(=O)NCC(=O)N[C@@H](Cc1c[nH]c2ccccc12)C(=O)N[C@@H](CCSC)C(=O)N1CSC(C)(C)[C@H]1C(=O)N[C@@H](Cc1ccccc1)C(N)=O [listing 1 of 2 here] | – | – | 2310 | 0.05 | –
CSCC[C@H](NC(=O)[C@H](Cc1ccc(OS(=O)(=O)O)cc1)NC(C)=O)C(=O)NCC(=O)N[C@@H](Cc1c[nH]c2ccccc12)C(=O)N[C@@H](CCSC)C(=O)N1CSC(C)(C)[C@H]1C(=O)N[C@@H](Cc1ccccc1)C(N)=O [listing 2 of 2 here] | – | 0.0044 | – | – | –
